Source: BindingDB's records for doi:10.1021/jm049010r (University of Florida, 2005)

Molecular target: Melanocortin receptor 4 (Mus musculus, UniProt P56450)
Assay: Effective concentration for mouse Melanocortin-4 receptor
How it was run: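 HEK-293 cells stably expressing mouse melanocortin receptors (G418-selected) were transiently transfected with a CRE/β-galactosidase reporter. Lysates were incubated with ONPG at 37° and read at OD405. Signals were normalized to relative protein (OD595) and to forskolin response. EC50 came from nonlinear least-squares fits of duplicate experiments in quadruplet or more.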

Sequence of Melanocortin receptor 4 (P56450 whole entry): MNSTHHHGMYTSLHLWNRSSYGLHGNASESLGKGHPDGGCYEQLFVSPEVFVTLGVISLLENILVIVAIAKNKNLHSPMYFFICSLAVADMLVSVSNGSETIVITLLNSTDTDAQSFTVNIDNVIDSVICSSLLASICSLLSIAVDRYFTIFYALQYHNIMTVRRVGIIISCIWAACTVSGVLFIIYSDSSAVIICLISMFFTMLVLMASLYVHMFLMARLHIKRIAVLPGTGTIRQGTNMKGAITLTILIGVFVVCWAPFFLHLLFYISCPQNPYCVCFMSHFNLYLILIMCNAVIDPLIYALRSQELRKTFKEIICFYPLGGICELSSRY

EC50 [nM] | Compound
0.57 | C[C@@H]1NC(=O)[C@H](CC(N)=O)NC(=O)[C@H](Cc2c[nH]c3ccccc23)NC(=O)[C@H](CCCNC(=N)N)NC(=O)[C@@H](Cc2cccc3ccccc23)NC(=O)[C@H](Cc2cnc[nH]2)NC(=O)[C@@H](NC(=O)[C@@H](N)Cc2ccc(O)cc2)CC(=O)N([C@@H](Cc2ccc(O)cc2)C(N)=O)C(C)(C(=O)O)NC(=O)[C@H](Cc2ccccc2)NC1=O (some centres not stated)
0.57 | C[C@@H]1NC(=O)[C@H](CC(N)=O)NC(=O)[C@H](Cc2c[nH]c3ccccc23)NC(=O)[C@H](CCCNC(=N)N)NC(=O)[C@@H](Cc2ccc(-c3ccccc3)cc2)NC(=O)[C@H](Cc2cnc[nH]2)NC(=O)[C@@H](NC(=O)[C@@H](N)Cc2ccc(O)cc2)CC(=O)N([C@@H](Cc2ccc(O)cc2)C(N)=O)C(C)(C(=O)O)NC(=O)[C@H](Cc2ccccc2)NC1=O (some centres not stated)
